According to ChEMBL document CHEMBL3124904, “Second-generation derivatives of the eukaryotic translation initiation inhibitor pateamine A targeting eIF4A as potential anticancer agents” (Bioorg Med Chem, 2014):
The source made the active and inactive calls. No cut-off for these calls is given here.

Key:
HeLa [1] = assay: Antiproliferative activity against human HeLa cells assessed as DNA synthesis level after 24 hrs by thymidine incorporation assay; assay type: functional, cell-based
Summary of the method: (§1)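 Cells kept at 37 °C, 5% CO2 with penicillin-streptomycin and 10% FBS. Adherent lines seeded at 2000 cells/well and left to recover overnight; Jurkat seeded at 5000 cells/well with no recovery period. Compound added in DMSO (0.1% final, vehicle-only control) at 0.001–100 nM over 10 wells. DNA synthesis read out after 24 h. Mean IC50 from at least 3 independent assays.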

HaCaT = assay: Antiproliferative activity against human HaCaT cells assessed as DNA synthesis level after 24 hrs by thymidine incorporation assay; assay type: functional, cell-based; summary of the method: as §1
RKO = assay: Antiproliferative activity against human RKO cells assessed as DNA synthesis level after 24 hrs by thymidine incorporation assay; assay type: functional, cell-based; summary of the method: as §1
[2] = Antiproliferative activity against human Jurkat T cells assessed as DNA synthesis level after 24 hrs by thymidine incorporation assay; assay type: functional, cell-based; summary of the method: as §1
[3] = Antiproliferative activity against BAEC assessed as DNA synthesis level after 24 hrs by thymidine incorporation assay; conditions: Bos taurus; summary of the method: as §1
Jurkat [4] = assay: Immunosuppressive activity in human Jurkat T cells assessed as inhibition of IL-2 transcription; assay type: functional, cell-based
Oryctolagus cuniculus [5] = species on record: Oryctolagus cuniculus; assay: Inhibition of cap-independent HCV-IRES-induced translation in rabbit reticulocyte lysate at 500 nM after 1.5 hrs by luciferase reporter gene assay; assay type: functional
Summary of the method: (§2)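 Capped bicistronic reporter mRNA: cap-dependent firefly luciferase first cistron, HCV IRES-driven Renilla second cistron. Transcribed in vitro with SP6 from the BamHI-linearised plasmid. 200 ng RNA translated in rabbit reticulocyte lysate with 70 mM KCl, 2 mM DTT, RNasin and compound in DMSO (5% v/v final), 30 °C for 1.5 h. Dual luciferase readout. Duplicates, 4 independent assays, mean IC50 by curve fit.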

HeLa [6] = assay: Antiproliferative activity against human HeLa cells up to 500 nM after 72 hrs by MTT assay; assay type: functional, cell-based
Summary of the method: (§3)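 HeLa and SK-MEL2 grown in DMEM, Jurkat in RPMI 1640, each with 10% FBS and penicillin-streptomycin, at 37 °C and 5% CO2. Adherent cells seeded at 2000/well and left to recover overnight; Jurkat seeded at 5000/well with no recovery. Compound added in DMSO (0.1% final), then 72 h incubation and MTT readout.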

Jurkat [7] = assay: Antiproliferative activity against human Jurkat T cells up to 10^4 nM after 72 hrs by MTT assay; assay type: functional, cell-based; summary of the method: as §3
SK-MEL-2 [8] = assay: Antiproliferative activity against human SK-MEL-2 cells up to 10^4 nM after 72 hrs by MTT assay in presence of 10% FBS; assay type: functional, cell-based; summary of the method: as §3
Oryctolagus cuniculus [9] = species on record: Oryctolagus cuniculus; assay: Binding affinity to eIF4A1/2 in rabbit reticulocyte lysate assessed as inhibition of cap-dependent translation up to 500 nM after 1.5 hrs by dual luciferase reporter gene assay; summary of the method: as §2
HeLa [10] = assay: Antiproliferative activity against human HeLa cells after 72 hrs by MTT assay; assay type: functional, cell-based; summary of the method: as §3
[11] = Binding affinity to eIF4A1/2 in rabbit reticulocyte lysate assessed as inhibition of cap-dependent translation after 1.5 hrs by dual luciferase reporter gene assay; design: species or system Oryctolagus cuniculus; summary of the method: as §2
[12] = Antiproliferative activity against human Jurkat T cells after 72 hrs by MTT assay; assay type: functional, cell-based; summary of the method: as §3
SK-MEL-2 [13] = assay: Antiproliferative activity against human SK-MEL-2 cells after 72 hrs by MTT assay in presence of 10% FBS; assay type: functional, cell-based; conditions: SK-MEL-2, 72 h; summary of the method: as §3
Oryctolagus cuniculus [14] = species on record: Oryctolagus cuniculus; assay: Binding affinity to eIF4A1/2 in rabbit reticulocyte lysate assessed as cap-dependent translation at 500 nM after 1.5 hrs by dual luciferase reporter gene assay relative to control
Summary of the method: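 Rabbit reticulocyte lysate translating the cap-dependent/HCV IRES dual-luciferase mRNA, with compound at 500 nM in DMSO (5% v/v final), 30 °C for 1.5 h. Cap-dependent luciferase expressed as % translation relative to DMSO control.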

## CC(/C=C/C(C)=C/[C@@H]1Cc2nc(cs2)[C@@H](C)C[C@@H](NC(=O)c2ccccc2)CC(=O)O[C@@H](C)C/C(C)=C/C=C\C(=O)O1)=C\CN(C)C
HeLa [1]
  IC50: 0.0161 µM
HaCaT
  IC50: 0.0034 µM
RKO
  IC50: 0.0042 µM
[2]
  IC50: 0.0116 µM
[3]
  IC50: 0.0128 µM
Jurkat [4]
  IC50: 0.015 µM

## COCCC/C=C/C(C)=C/[C@@H]1Cc2nc(cs2)[C@@H](C)C[C@@H](NC(=O)OC(C)(C)C)CC(=O)O[C@@H](C)C/C(C)=C/C#CC(=O)O1
HeLa [1]
  IC50: > 0.1 µM
HaCaT
  IC50: > 0.1 µM
RKO
  IC50: > 0.1 µM
[3]
  IC50: > 0.02 µM
Jurkat [4]
  IC50: 0.055 µM

## COCCC/C=C/C(C)=C/[C@@H]1Cc2nc(cs2)CCCCC(=O)O[C@@H](C)C/C(C)=C/C=C\C(=O)O1
Oryctolagus cuniculus [5]
  inhibition: inactive
HeLa [6]
  Activity: inactive
Jurkat [7]
  Activity: inactive
SK-MEL-2 [8]
  Activity: inactive
Oryctolagus cuniculus [9]
  inhibition: inactive

## CC(/C=C/C=C/CO)=C\[C@@H]1Cc2nc(cs2)CCCCC(=O)O[C@@H](C)C/C(C)=C/C=C\C(=O)O1
Oryctolagus cuniculus [5]
  inhibition: inactive
HeLa [10]
  IC50: > 5 µM
[11]
  IC50: > 0.5 µM
[12]
  IC50: > 10 µM
SK-MEL-2 [13]
  IC50: > 5 µM

## C/C(Br)=C\[C@@H]1Cc2nc(cs2)CCCCC(=O)O[C@@H](C)C/C(C)=C/C#CC(=O)O1
Oryctolagus cuniculus [5]
  inhibition: inactive
HeLa [6]
  Activity: inactive
Jurkat [7]
  Activity: inactive
SK-MEL-2 [8]
  Activity: inactive

## CC(/C=C/C(C)=C/[C@@H]1Cc2nc(cs2)CCCCC(=O)O[C@@H](C)C/C(C)=C/C=C/C(=O)O1)=C\CN(C)C
Oryctolagus cuniculus [5]
  inhibition: inactive
HeLa [10]
  IC50: 0.86 µM
[11]
  IC50: > 0.5 µM
[12]
  IC50: > 10 µM
SK-MEL-2 [13]
  IC50: 0.95 µM
Oryctolagus cuniculus [14]
  Activity: 80%

## CC(/C=C/C(C)=C/[C@@H]1Cc2nc(cs2)CCCCC(=O)O[C@@H](C)C/C(C)=C/C#CC(=O)O1)=C\CN(C)C
Oryctolagus cuniculus [5]
  inhibition: inactive
HeLa [6]
  Activity: inactive
Jurkat [7]
  Activity: inactive
SK-MEL-2 [8]
  Activity: inactive
Oryctolagus cuniculus [9]
  inhibition: inactive

## CC(/C=C/CCCO)=C\[C@@H]1Cc2nc(cs2)CCCCC(=O)O[C@@H](C)C/C(C)=C/C=C\C(=O)O1
Oryctolagus cuniculus [5]
  inhibition: inactive
HeLa [6]
  Activity: inactive
[12]
  IC50: > 5 µM
SK-MEL-2 [13]
  IC50: > 5 µM
Oryctolagus cuniculus [9]
  inhibition: inactive

## CC(/C=C/CCCN(C)C)=C\[C@@H]1Cc2nc(cs2)[C@@H](C)C[C@@H](NC(=O)OC(C)(C)C)CC(=O)O[C@@H](C)C/C(C)=C/C=C\C(=O)O1
HaCaT
  IC50: > 0.1 µM
[3]
  IC50: > 0.02 µM
Jurkat [4]
  IC50: 0.33 µM

## CC(/C=C/C=C/CO)=C\[C@@H]1Cc2nc(cs2)CCCCC(=O)O[C@@H](C)C/C(C)=C/C#CC(=O)O1
Oryctolagus cuniculus [5]
  inhibition: inactive
HeLa [6]
  Activity: inactive
Jurkat [7]
  Activity: inactive
SK-MEL-2 [8]
  Activity: inactive

## CC(/C=C/C(C)=C/[C@@H]1Cc2nc(cs2)CCCCC(=O)O[C@@H](C)C/C(C)=C/C#CC(=O)O1)=C\CN1CCCC1
HeLa [6]
  Activity: inactive
Jurkat [7]
  Activity: inactive
SK-MEL-2 [8]
  Activity: inactive

## C/C(Br)=C\[C@@H]1Cc2nc(cs2)CCCCC(=O)O[C@@H](C)C/C(C)=C/C=CC(=O)O1
HeLa [6]
  Activity: inactive
Jurkat [7]
  Activity: inactive
SK-MEL-2 [8]
  Activity: inactive
